Assay results from ChEMBL document CHEMBL3392964, “Design, synthesis, and evaluation of novel imidazo[1,2-a][1,3,5]triazines and their derivatives as focal adhesion kinase inhibitors with antitumor activity” (J Med Chem, 2015).
The source made the active and inactive calls. The calls are words filed in the database; no cut-off is given here.

Experiments:
[1] = test system: U-87 MG; assay: Induction of apoptosis in human U87MG cells assessed as late apoptotic cells at 1 uM after 24 hrs by Annexin V-PE/7-AAD staining-based FACS analysis (reference value: 1.59%); format: functional, U-87MG ATCC
[2] = target: T1, Focal adhesion kinase 1 (Homo sapiens, UniProt Q05397); assay: Inhibition of FAK phosphorylation at tyrosine 397 in human U87MG cells at 0.1 to 10 uM after 48 hrs by FACEFAK ELISA; format: cell-based; conditions: U-87MG ATCC
Method in brief: (§1)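 Cells were grown in DMEM with 10% FBS, seeded at 3 × 10^3 per well and treated for 48 h at 0.1, 1 and 10 μM. They were then fixed in 4% formaldehyde and probed with anti-phospho-Tyr397 FAK or total-FAK antibody plus an HRP secondary, read at 450 nm. Signal was normalised to total FAK and to crystal-violet cell number (595 nm). Values are fold decrease versus control, mean of triplicate readings from three independent experiments.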

[3] = test system: U-87MG ATCC; assay: Antimigratory activity in human U87MG cells after 30 mins by boyden chamber assay; format: functional, cell-based
[4] = target: T1, Focal adhesion kinase 1; assay: Inhibition of FAK phosphorylation at tyrosine 397 in human MDA-MB-231 cells at 0.1 to 10 uM after 48 hrs by FACEFAK ELISA; format: cell-based; method in brief: as §1
[5] = (§2) Inhibition of colony formation in human U87MG cells after 2 weeks by crystal violet staining-based assay; format: functional, cell-based, U-87MG ATCC; conditions: U-87 MG, 336 h
Method in brief: (§3)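 Seeding: 250 cells per well for HCT-116, 300 for U87MG, MDA-MB-231 and PC-3; incubated overnight, then exposed to a range of concentrations for 2 weeks. Fixed in 4% paraformaldehyde 30 min at room temperature, stained with 0.1% crystal violet. Colonies over 50 cells counted; colony formation rate calculated; IC50 by nonlinear regression.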

[6] = test system: U-87MG ATCC; assay: as §2; format: functional, cell-based; method in brief: as §3
[7] = Cell cycle arrest in human HCT116 cells assessed as accumulation at S phase at 0.3 uM after 24 hrs by propidium iodide staining-based flow cytometry (reference value: 17.7%); format: functional; conditions: HCT-116
Method in brief: (§4)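 Cells plated at 10^5 per well, left overnight, then exposed 24 h to compound or vehicle; stained 15 min at 37 °C with propidium iodide/Triton buffer; DNA content by flow cytometry, phase distribution fitted by Dean–Jett–Fox; HCT-116 at 0.3–0.5 μM, U87-MG at 0.3–3 μM; significance by unpaired Student's t test; one representative experiment.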

[8] = Antiproliferative activity against human U87MG cells after 48 hrs by WST-1 assay; format: functional, cell-based, U-87MG ATCC; conditions: U-87 MG
Method in brief: (§5)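 Exponentially growing cells in DMEM/10% FBS seeded at 5 × 10^3 per well, left overnight, then exposed 48 h to compounds diluted from DMSO; WST-1 added for 2 h, absorbance at 450 nm (reference 620 nm); viability as ratio to DMSO controls; three independent experiments, triplicate points; IC50 by nonlinear regression (log inhibitor vs normalized response, variable slope).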

[9] = (§6) Inhibition of colony formation in human HCT116 cells after 2 weeks by crystal violet staining-based assay; format: functional, cell-based; conditions: HCT-116, 336 h; method in brief: as §3
[10] = test system: HCT-116; assay: as §6; format: functional, cell-based; method in brief: as §3
[11] = Cell cycle arrest in human U87MG cells assessed as accumulation at S phase at 1 uM after 24 hrs by propidium iodide staining-based flow cytometry (reference value: 16%); format: functional; conditions: U-87MG ATCC; method in brief: as §4
[12] = Antimigratory activity in human U87MG cells at 1 uM […] by transwell membrane assay; format: functional, U-87MG ATCC
[13] = test system: HCT-116; assay: Induction of apoptosis in human HCT116 cells at < 0.3 uM after 24 hrs by Annexin V-PE/7-AAD staining-based FACS analysis; format: functional, cell-based
[14] = test system: MDA-MB-231; assay: Antiproliferative activity against human MDA-MB-231 cells after 48 hrs by WST-1 assay; format: functional, cell-based; conditions: MDA-MB-231, 48 h; method in brief: as §5
[15] = Cell cycle arrest in human U87MG cells at < 1 uM after 24 hrs by propidium iodide staining-based flow cytometry; format: functional; conditions: U-87MG ATCC; method in brief: as §4
[16] = Antiproliferative activity against human HCT116 cells after 48 hrs by WST-1 assay; format: functional, cell-based; conditions: HCT-116, 48 h; method in brief: as §5
[17] = test system: U-87 MG; assay: Reduction of cell adherence in human U87MG cells at 1 uM after 30 mins by toluidine blue staining-based […]; format: functional, U-87MG ATCC; set-up: scale not given: the % may be the effect or the level left
Method in brief: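 U87-MG cells grown in 10% serum, trypsinised, diluted to 100 000 cells/mL in 10% serum medium, then treated 30 min with compound or DMSO. 20 000 cells per well allowed to attach 1 h. Fixed in 4% paraformaldehyde 30 min, stained with 0.1% toluidine blue in 4% PFA 30 min, washed, OD read at 620 nm for attached cells.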

[18] = test system: HCT-116; assay: Induction of apoptosis in human HCT116 cells assessed as early apoptotic cells at 0.3 uM after 24 hrs by Annexin V-PE/7-AAD staining-based FACS analysis (reference value: 4.68%); format: functional
[19] = target: T1, Focal adhesion kinase 1; assay: Inhibition of FAK phosphorylation at tyrosine 397 in human PC3 cells at 0.1 to 10 uM after 48 hrs by FACEFAK ELISA; format: cell-based; conditions: PC-3; method in brief: as §1
[20] = Cell cycle arrest in human HCT116 cells assessed as accumulation at G2/M phase at 0.3 uM after 24 hrs by propidium iodide staining-based flow cytometry (reference value: 14.6%); format: functional; conditions: HCT-116; method in brief: as §4
[21] = test system: HCT-116; assay: Induction of apoptosis in human HCT116 cells assessed as late apoptotic cells at 0.3 uM after 24 hrs by Annexin V-PE/7-AAD staining-based FACS analysis (reference value: 1.22%); format: functional
[22] = target: T1, Focal adhesion kinase 1; assay: Inhibition of FAK phosphorylation at tyrosine 397 in human HCT116 cells at 0.1 to 10 uM after 48 hrs by FACEFAK ELISA; format: cell-based; conditions: HCT-116; method in brief: as §1
[23] = test system: MDA-MB-231; assay: Inhibition of colony formation in human MDA-MB-231 cells after 2 weeks by crystal violet staining-based assay; format: functional, cell-based; method in brief: as §3
[24] = test system: U-87 MG; assay: Induction of apoptosis in human U87MG cells assessed as necrotic cells at 1 uM after 24 hrs by Annexin V-PE/7-AAD staining-based FACS analysis (reference value: 1.06%); format: functional, U-87MG ATCC
[25] = Cell cycle arrest in human U87MG cells assessed as accumulation at G2/M phase at 1 uM after 24 hrs by propidium iodide staining-based flow cytometry (reference value: 20%); format: functional; conditions: U-87MG ATCC; method in brief: as §4
[26] = Cell cycle arrest in human U87MG cells assessed as accumulation at G0/G1 phase at 1 uM after 24 hrs by propidium iodide staining-based flow cytometry (reference value: 61.7%); format: functional; conditions: U-87MG ATCC; method in brief: as §4
[27] = Cell cycle arrest in human HCT116 cells assessed as accumulation at G0/G1 phase at 0.3 uM after 24 hrs by propidium iodide staining-based flow cytometry (reference value: 63.8%); format: functional; conditions: HCT-116; method in brief: as §4
[28] = test system: U-87 MG; assay: Induction of apoptosis in human U87MG cells assessed as viable cells at 1 uM after 24 hrs by Annexin V-PE/7-AAD staining-based FACS analysis (reference value: 96.7%); format: functional, U-87MG ATCC; conditions: read-out: Activity
[29] = test system: HCT-116; assay: Induction of apoptosis in human HCT116 cells assessed as apoptotic cells at 0.3 uM after 24 hrs by Annexin V-PE/7-AAD staining-based FACS analysis relative to control; format: functional
[30] = test system: HCT-116; assay: Induction of apoptosis in human HCT116 cells assessed as necrotic cells at 0.3 uM after 24 hrs by Annexin V-PE/7-AAD staining-based FACS analysis (reference value: 0.885%); format: functional
[31] = test system: U-87 MG; assay: Induction of apoptosis in human U87MG cells assessed as early apoptotic cells at 1 uM after 24 hrs by Annexin V-PE/7-AAD staining-based FACS analysis (reference value: 0.691%); format: functional, U-87MG ATCC
[32] = Antiproliferative activity against human PC3 cells after 48 hrs by WST-1 assay; format: functional, cell-based; conditions: PC-3, 48 h; method in brief: as §5
[33] = test system: PC-3; assay: (§7) Inhibition of colony formation in human PC3 cells after 2 weeks by crystal violet staining-based assay; format: functional, cell-based; method in brief: as §3
[34] = as §7; format: functional, cell-based; conditions: PC-3, 336 h; method in brief: as §3
[35] = test system: HCT-116; assay: Induction of apoptosis in human HCT116 cells assessed as viable cells at 0.3 uM after 24 hrs by Annexin V-PE/7-AAD staining-based FACS analysis (reference value: 93.2%); format: functional; conditions: HCT-116, 24 h, read-out: Activity
[36] = Cell cycle arrest in human HCT116 cells at < 0.3 uM after 24 hrs by propidium iodide staining-based flow cytometry; format: functional; conditions: HCT-116; method in brief: as §4

T1 sequence (Q05397 2-1052 limits assumed): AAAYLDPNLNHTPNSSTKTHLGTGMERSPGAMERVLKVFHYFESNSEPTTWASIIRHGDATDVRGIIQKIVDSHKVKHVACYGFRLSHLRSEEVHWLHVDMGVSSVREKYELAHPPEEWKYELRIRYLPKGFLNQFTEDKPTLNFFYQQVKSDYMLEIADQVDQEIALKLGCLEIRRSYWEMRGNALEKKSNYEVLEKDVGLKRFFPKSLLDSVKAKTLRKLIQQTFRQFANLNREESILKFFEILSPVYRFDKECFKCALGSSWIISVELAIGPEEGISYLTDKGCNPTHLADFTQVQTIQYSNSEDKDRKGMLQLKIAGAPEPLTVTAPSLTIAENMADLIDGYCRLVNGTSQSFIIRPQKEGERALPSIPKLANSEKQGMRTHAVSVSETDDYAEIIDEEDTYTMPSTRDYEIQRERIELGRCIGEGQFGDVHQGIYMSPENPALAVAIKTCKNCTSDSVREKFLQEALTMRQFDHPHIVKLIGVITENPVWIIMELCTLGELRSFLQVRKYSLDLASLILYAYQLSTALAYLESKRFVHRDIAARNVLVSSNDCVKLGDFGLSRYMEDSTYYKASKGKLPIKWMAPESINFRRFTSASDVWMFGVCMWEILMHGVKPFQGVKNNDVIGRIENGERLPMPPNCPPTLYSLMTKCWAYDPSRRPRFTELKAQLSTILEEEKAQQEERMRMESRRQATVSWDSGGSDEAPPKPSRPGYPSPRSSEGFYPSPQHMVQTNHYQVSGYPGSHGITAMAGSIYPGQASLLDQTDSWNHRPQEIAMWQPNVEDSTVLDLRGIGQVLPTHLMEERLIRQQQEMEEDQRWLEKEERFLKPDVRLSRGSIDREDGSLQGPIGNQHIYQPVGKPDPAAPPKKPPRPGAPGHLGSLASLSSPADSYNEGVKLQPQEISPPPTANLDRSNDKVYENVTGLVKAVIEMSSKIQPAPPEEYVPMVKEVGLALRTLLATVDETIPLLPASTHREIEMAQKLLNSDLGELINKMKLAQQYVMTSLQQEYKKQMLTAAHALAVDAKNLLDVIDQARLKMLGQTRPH

## CNC(=O)c1ccccc1Nc1nc(Nc2ccc(N3CCOCC3)cc2OC)ncc1Cl
[1]
  Activity: 0.596%
[2]
  inhibition: Active
[3]
  Activity: Dose-dependent effect
[4]
  inhibition: Active
[5]
  IC50: 190 nM
[6]
  inhibition: Dose-dependent effect
[7]
  Activity: 10.4%
[8]
  IC50: 1200 nM
[9]
  IC50: 230 nM
[10]
  inhibition: Dose-dependent effect
[11]
  Activity: 7.11%
[12]
  Activity: 25.5%
[13]
  Activity: Active
[14]
  IC50: 2800 nM
[15]
  Activity: Active
[16]
  IC50: 400 nM
[17]
  Activity: 36%
[18]
  Activity: 12.3%
[19]
  inhibition: Active
[20]
  Activity: 54.4%
[21]
  Activity: 32%
[22]
  inhibition: Active
[23]
  inhibition: Dose-dependent effect
[23]; MDA-MB-231, 336 h
  IC50: 1900 nM
[24]
  Activity: 0.9%
[25]
  Activity: 40.8%
[26]
  Activity: 49.9%
[27]
  Activity: 31.3%
[28]
  viability at 1 µM: 95.4%
[29]
  Activity: 41.8%
[30]
  Activity: 13.1%
[31]
  Activity: 3.12%
[32]
  IC50: 1600 nM
[33]
  inhibition: Dose-dependent effect
[34]
  IC50: 260 nM
[35]
  viability at 0.3 µM: 42.7%
[36]
  Activity: Active
